In ChEMBL document CHEMBL4837245, “Discovery of VU6028418: A Highly Selective and Orally Bioavailable M4 Muscarinic Acetylcholine Receptor Antagonist” (ACS Med Chem Lett, 2021):

Assays:
[1] = biological target: T1, CYP1A2 (Homo sapiens, UniProt P05177); assay: Induction of CYP1A2 in human hepatocytes relative to control; format: ADME, cell-based, Hepatocyte
T1 sequence (P05177 whole entry): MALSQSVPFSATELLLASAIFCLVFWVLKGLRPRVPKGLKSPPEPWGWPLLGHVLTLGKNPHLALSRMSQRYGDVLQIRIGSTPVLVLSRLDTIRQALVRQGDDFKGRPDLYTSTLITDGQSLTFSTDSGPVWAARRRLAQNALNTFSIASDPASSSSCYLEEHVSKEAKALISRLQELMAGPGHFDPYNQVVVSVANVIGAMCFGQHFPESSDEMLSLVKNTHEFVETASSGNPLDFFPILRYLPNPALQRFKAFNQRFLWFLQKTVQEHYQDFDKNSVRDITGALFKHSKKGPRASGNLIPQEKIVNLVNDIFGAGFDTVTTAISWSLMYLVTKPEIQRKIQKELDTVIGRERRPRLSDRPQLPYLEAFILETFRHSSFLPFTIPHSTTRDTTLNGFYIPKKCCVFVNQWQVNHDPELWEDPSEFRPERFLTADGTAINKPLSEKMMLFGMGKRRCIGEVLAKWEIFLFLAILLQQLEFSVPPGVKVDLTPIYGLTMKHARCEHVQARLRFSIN

[2] = biological target: Muscarinic acetylcholine receptor M3 (Homo sapiens, UniProt P20309); assay: Antagonist activity at human muscarinic M3 receptor expressed in CHO cells co-expressing Gqi5 assessed as inhibition of acetylcholine-induced calcium mobilization; format: functional
Sequence of Muscarinic acetylcholine receptor M3 (P20309 whole entry): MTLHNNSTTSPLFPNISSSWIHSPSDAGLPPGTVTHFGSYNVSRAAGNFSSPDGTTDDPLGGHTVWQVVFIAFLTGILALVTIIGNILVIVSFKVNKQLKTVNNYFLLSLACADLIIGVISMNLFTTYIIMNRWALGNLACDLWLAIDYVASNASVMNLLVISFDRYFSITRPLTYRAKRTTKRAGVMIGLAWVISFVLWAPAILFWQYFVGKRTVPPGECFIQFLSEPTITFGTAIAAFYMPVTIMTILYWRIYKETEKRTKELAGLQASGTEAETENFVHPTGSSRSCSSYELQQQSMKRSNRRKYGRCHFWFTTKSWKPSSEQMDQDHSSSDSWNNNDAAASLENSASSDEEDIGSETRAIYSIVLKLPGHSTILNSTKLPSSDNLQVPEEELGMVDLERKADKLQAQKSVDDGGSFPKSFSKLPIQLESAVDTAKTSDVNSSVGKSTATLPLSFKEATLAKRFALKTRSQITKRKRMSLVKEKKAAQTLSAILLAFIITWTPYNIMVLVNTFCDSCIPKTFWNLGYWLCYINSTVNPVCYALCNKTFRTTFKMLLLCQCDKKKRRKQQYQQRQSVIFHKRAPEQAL
Procedure, shortened: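 CHO cells stably transfected with the given human mAChR subtype. Compound added before an EC80 concentration of acetylcholine; antagonism read as calcium mobilization. One independent determination in triplicate.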

[3] = biological target: hERG (Homo sapiens, UniProt Q12809); assay: Inhibition of human ERG at 10 uM relative to control
Sequence of hERG (Q12809 whole entry): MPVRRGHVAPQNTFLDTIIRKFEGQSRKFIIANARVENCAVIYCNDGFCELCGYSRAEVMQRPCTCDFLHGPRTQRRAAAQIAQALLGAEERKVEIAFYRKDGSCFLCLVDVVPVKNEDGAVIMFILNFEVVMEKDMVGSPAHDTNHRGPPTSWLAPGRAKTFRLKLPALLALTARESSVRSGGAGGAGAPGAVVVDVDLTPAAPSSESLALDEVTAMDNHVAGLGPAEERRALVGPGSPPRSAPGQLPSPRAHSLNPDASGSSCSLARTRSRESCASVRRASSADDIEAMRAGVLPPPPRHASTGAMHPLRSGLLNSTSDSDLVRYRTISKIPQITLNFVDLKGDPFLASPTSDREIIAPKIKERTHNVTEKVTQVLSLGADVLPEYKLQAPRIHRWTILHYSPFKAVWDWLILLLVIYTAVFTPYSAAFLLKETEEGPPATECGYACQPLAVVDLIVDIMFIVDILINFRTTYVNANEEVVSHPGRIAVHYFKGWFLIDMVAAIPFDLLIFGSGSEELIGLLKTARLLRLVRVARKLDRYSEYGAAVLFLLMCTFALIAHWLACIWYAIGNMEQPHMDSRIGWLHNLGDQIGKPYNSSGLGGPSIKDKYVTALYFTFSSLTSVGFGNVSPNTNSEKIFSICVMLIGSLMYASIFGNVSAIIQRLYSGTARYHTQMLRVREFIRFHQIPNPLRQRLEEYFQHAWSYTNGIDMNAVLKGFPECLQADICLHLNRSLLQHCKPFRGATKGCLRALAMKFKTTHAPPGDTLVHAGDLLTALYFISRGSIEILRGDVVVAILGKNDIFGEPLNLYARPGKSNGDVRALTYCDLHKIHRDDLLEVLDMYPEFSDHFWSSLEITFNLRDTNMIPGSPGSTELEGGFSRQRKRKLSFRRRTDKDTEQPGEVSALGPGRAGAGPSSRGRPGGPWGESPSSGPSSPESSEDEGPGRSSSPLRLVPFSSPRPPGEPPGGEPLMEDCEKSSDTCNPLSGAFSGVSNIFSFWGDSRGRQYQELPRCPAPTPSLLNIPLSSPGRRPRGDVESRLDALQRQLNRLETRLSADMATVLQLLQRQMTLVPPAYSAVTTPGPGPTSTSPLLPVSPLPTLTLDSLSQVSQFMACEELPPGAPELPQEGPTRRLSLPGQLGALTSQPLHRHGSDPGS

[4] = Ratio of drug concentration in brain to plasma of rat at 1 mg/kg, po after 1 hr; format: ADME, organism-based
Procedure, shortened: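 At the end of the catalepsy study, 1 h after a 1 mg/kg oral dose in rats, total brain/plasma (Kp) and unbound brain/plasma (Kp,uu) ratios were determined.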

[5] = biological target: T2, Voltage-gated inwardly rectifying potassium channel KCNH2 (Homo sapiens, UniProt Q12809); assay: Inhibition of human ERG tail current by electrophysiological assay relative to control
T2 sequence (Q12809 whole entry): as above
Procedure, shortened: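 HEK cells, whole-cell electrophysiology. hERG tail current recorded at −40 mV after a depolarizing step to +30 mV; n = 3.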

[6] = system: Rattus norvegicus; assay: Reversal of haloperidol-induced catalepsy in rat at 3 mg/kg, po relative to control; format: functional
Procedure, shortened: (§1)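 Rat haloperidol-induced catalepsy model with oral test dosing at 0.3, 1 and 3 mg/kg alongside vehicle-treated controls. Read-out is latency to withdraw, also expressed as % reversal of catalepsy. Groups compared by ANOVA.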

[7] = Oral bioavailability in Beagle dog at 3 mg/kg measured upto 24 hrs by LC-MS/MS analysis; format: ADME, organism-based, Canis lupus familiaris; conditions: in vivo
Procedure, shortened: (§2)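 Single iv and oral (suspension) dosing; iv/po doses 1/10 mg/kg in SD rat, 1/3 mg/kg in CD-1 mouse and beagle dog. Plasma PK parameters are means from two to three animals per species.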

[8] = biological target: CYP3A4 (Homo sapiens, UniProt P08684); assay: Induction of CYP3A4 in human hepatocytes relative to control; format: ADME, cell-based, Hepatocyte
Sequence of CYP3A4 (P08684 whole entry): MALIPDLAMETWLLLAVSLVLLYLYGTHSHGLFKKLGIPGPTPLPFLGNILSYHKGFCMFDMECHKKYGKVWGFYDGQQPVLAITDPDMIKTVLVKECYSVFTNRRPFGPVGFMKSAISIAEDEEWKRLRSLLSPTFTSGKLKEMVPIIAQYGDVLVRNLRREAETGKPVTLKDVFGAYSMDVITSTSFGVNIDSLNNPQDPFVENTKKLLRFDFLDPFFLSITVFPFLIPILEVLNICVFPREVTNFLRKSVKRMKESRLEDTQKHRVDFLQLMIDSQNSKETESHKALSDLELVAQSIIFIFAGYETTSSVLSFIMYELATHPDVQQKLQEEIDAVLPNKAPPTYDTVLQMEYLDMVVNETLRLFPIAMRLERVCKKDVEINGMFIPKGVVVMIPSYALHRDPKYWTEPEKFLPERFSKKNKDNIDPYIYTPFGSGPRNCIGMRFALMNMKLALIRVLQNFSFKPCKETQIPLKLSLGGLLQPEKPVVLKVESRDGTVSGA

[9] = Tmax in CD-1 mouse at 3 mg/kg, po measured upto 24 hrs by LC-MS/MS analysis; format: ADME, organism-based; conditions: in vivo
Procedure, shortened: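 Pharmacokinetics in Sprague-Dawley rat, CD-1 mouse and beagle dog. Intravenous dose was 1 mg/kg in each species. Oral doses were given as a suspension: 10 mg/kg in rat, 3 mg/kg in mouse and dog. Each parameter is the mean of two to three animals.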

[10] = Ratio of free drug concentration in brain to plasma of Sprague-Dawley rat at 1 mg/kg, iv; format: ADME, organism-based; conditions: read-out: K(p,uu,brain)
[11] = biological target: T3, Muscarinic acetylcholine receptor M4 (Rattus norvegicus, UniProt P08485); assay: Displacement of [3H]NMS from rat muscarinic receptor M4 expressed in CHO cell membranes incubated for 3 hrs by radiometric scintillation counting analysis; set-up: species or system Cell membrane
T3 sequence (P08485 whole entry): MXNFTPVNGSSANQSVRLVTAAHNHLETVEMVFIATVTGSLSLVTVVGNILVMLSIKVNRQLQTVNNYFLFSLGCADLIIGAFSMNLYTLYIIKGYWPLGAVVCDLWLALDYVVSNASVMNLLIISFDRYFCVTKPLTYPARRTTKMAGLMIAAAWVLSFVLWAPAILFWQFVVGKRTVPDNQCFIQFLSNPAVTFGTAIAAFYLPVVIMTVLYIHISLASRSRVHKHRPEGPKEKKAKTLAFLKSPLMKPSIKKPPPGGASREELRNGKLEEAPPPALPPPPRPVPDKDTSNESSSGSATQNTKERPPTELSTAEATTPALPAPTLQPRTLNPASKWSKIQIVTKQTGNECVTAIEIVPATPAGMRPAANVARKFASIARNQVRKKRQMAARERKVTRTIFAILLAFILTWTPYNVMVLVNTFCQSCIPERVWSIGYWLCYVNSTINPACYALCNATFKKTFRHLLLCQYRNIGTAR

[12] = system: Rattus norvegicus; assay: Reversal of haloperidol-induced catalepsy in rat at 0.3 mg/kg, po relative to control; format: functional; procedure, shortened: as §1
[13] = Cmax in CD-1 mouse at 3 mg/kg, po measured upto 24 hrs by LC-MS/MS analysis; format: ADME, organism-based; set-up: route oral, dose 3 mg/kg, time <=24; conditions: in vivo; procedure, shortened: as §2
[14] = system: Rattus norvegicus; assay: Effect on haloperidol-induced catalepsy in rat assessed as reduction in mean latency to withdraw at 1 mg/kg, po (reference value: 43.4 +/- 4.3 sec); format: functional; procedure, shortened: as §1
[15] = system: Rattus norvegicus; assay: Reversal of haloperidol-induced catalepsy in rat at 1.0 mg/kg, po relative to control; format: functional; procedure, shortened: as §1
[16] = biological target: T2, Voltage-gated inwardly rectifying potassium channel KCNH2; assay: Inhibition of human ERG by patch clamp assay
[17] = Clearance in CD-1 mouse plasma at 1.0 mg/kg, iv measured upto 24 hrs by LC-MS/MS analysis; format: ADME, organism-based; procedure, shortened: as §2
[18] = system: P-gp (human); assay: Efflux ratio of apparent permeability basolateral to apical over apical to basolateral side at human P-gp in MDCK-MDR1 cells; format: ADME, cell-based, Canis lupus familiaris; conditions: dog
Procedure, shortened: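 MDCK cell monolayers overexpressing MDR1 (P-gp). Efflux ratio taken as Papp(B-to-A)/Papp(A-to-B).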

SMILES: Fc1cc(F)c(F)c(-c2ccc(N[C@H]3C[C@@H]4CN(CC5CCOCC5)C[C@@H]4C3)nn2)c1
- Emax [1]: 2.1%
- IC50 [2]: > 10 µM
- inhibition at 10 µM [3]: 61%
- Kp at 1 h [4]: 3.4
- inhibition (INH) [5]: 94%
- Activity [6]: 65.2%
- bioavailability [7]: 86%
- Emax [8]: 2.1%
- Tmax [9]: 6.67 h
- Kp uu [10]: 0.61
- IC50 [11]: 145 nM
- Activity [12]: 26.2%
- Cmax [13]: 181 ng/mL
- Activity [14]: 21.3 s
- Activity [15]: 50.9%
- IC50 [16]: 431 nM
- clearance [17]: 17 mL/min/kg
- efflux ratio [18]: 8.9
